In the library only some 1.4% were active in any assay of this set; here they are far more common.
CR mimetic SO: lowers age-related superoxide in aged yeast cells; S. cerevisiae aged cells, superoxide DHE fluorescence; hits give low values; superoxide response (% of plate mean), % at 10 µM; hit rate 0.18% among 330,000;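 active = superoxide response under a set limit, about three screen SD below normal, cut at about 65% in these data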;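 note: yeast aged for seven days with compound at 30 °C before DHE staining; 100% = average MFI of all compound-treated wells on the plate with controls excluded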
HDAC3 inh: human HDAC3 inhibition. O15379. recombinant HDAC3, fluorogenic peptide/trypsin coupled, fluorescence. inhibition, % at 8.3 µM. hit rate 0.15% among 320,000; in the data active = inhibition above about 26%, passing the limit was not always enough
IDE act: activators of human insulin-degrading enzyme in cells | activation, % at 5.96 µM | HEK cells, FAbeta-B cleavage, fluorescence polarization; 0% vehicle, 100% cell-free pure enzyme wells | AID 493087 | P14735 | hit rate 0.073% among 340,000;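 active = activation above the mean of all tested compounds plus 3 SD, set per screening campaign, cut at about 17% in these data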
Target sequence (P14735 whole entry, looked up): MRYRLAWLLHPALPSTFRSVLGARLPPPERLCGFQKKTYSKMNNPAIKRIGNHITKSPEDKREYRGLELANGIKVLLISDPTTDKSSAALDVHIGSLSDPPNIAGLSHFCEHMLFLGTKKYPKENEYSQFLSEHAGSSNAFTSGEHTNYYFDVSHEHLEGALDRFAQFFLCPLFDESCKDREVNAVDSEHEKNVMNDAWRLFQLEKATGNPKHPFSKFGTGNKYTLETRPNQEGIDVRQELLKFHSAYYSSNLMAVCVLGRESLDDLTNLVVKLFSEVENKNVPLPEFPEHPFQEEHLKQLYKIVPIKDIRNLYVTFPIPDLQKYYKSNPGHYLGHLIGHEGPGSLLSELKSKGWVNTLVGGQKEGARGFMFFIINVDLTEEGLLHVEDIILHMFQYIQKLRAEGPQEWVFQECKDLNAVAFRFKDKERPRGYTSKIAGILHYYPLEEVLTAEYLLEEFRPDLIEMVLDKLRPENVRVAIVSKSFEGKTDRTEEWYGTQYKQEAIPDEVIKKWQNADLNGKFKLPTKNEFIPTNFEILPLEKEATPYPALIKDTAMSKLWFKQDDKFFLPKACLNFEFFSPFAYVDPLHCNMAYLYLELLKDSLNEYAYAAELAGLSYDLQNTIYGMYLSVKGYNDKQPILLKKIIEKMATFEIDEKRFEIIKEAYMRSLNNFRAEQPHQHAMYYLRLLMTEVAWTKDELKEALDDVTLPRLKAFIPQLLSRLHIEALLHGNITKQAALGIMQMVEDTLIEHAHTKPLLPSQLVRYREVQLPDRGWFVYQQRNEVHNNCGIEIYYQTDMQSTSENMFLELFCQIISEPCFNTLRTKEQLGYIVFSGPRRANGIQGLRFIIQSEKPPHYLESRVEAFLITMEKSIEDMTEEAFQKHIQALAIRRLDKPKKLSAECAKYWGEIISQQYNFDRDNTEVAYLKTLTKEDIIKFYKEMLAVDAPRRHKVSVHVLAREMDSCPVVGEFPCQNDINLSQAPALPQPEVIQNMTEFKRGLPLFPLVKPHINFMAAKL
Tb MetRS inh: blocks T. brucei methionyl-tRNA synthetase activity | hit rate 0.4% among 360,000 | inhibition, % at 11.9 µM | AID 624268 | purified T. brucei MetRS, ATP depletion, Kinase-Glo luminescence;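 active = inhibition above a per-plate cutoff of the control wells' mean inhibition plus 3 SD, cut at about 5.5% in these data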;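 note: 0% = DMSO wells median and 100% = median of wells with control inhibitor compound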
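Measured by: Kinase-Glo luciferase luminescence reporting remaining unconsumed ATP. Material: purified T. brucei MetRS enzyme. Doses: 11.9 µM compound single dose, 0.9% DMSO. Medium: HEPES buffer containing pyrophosphatase, BSA, spermine, DTT. Times: 15 min preincubation, 2 h reaction, all 25 °C. Reagent: methionine, ATP and bulk E. coli tRNA.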
Efflux pump mplx: antifungal efflux pump inhibition, Nile Red retention; AID 485275; inhibition, % at 10 µM; hit rate 0.44% among 330,000; S. cerevisiae Candida pump triplex;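 active = plate passing quality check with inhibition over a set limit, or well fluorescence over plate mean plus 4 SD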;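 note: Nile Red retained in pooled yeast measured as flow cytometry median fluorescence; 0% = buffer negative control and 100% = Enniatin B positive control; higher means more Nile Red kept so more efflux inhibition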
IDE cell inh: inhibits human insulin-degrading enzyme in HEK cells. hit rate 0.41% among 320,000. FAbetaB cleavage, fluorescence polarization. P14735. inhibition, % at 5.59 µM. AID 434962;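 active = percent inhibition above the average of all tested compounds plus 3 SD, set per screening campaign, cut at about 16% in these data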;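 note: IDE supplied by intact live HEK cells; FP after avidin binding of uncleaved biotin substrate so inhibition keeps polarization high; 0% = DMSO wells and 100% = 60 µM reference IDE inhibitor Ii1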
CR mimetic CP: confirmation of caloric restriction mimetics inhibiting yeast age-related superoxide; AID 434994; shares compounds with CR mimetic SO; superoxide response (% of plate), % at 10 µM; S. cerevisiae aging, superoxide DHE fluorescence; hits give low values; hit rate 1% among 850;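 active = superoxide signal below 65% of the plate average of sample wells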;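 note: cells aged with compound for 7 days at 30 degrees C before staining; 100% equals mean DHE fluorescence of all compound wells on the plate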
DHE counter: counter-screen for compounds affecting DHE oxidation and fluorescence in yeast; shares compounds with CR mimetic SO; S. cerevisiae BY4741, flow cytometry; hits give low values; fluorescence response, % at 10 µM; 850 tested, under 10 active;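 active = fluorescence response below 15%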;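 note: percent of the mean fluorescence averaged over all compound wells on the plate; lower means stronger quenching of DHE signal or ROS scavenging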
The depositor's hits bear a star; . = no result shown.

SMILES	CR mimetic SO	HDAC3 inh	IDE act	Tb MetRS inh	Efflux pump mplx	IDE cell inh	others
COc1ccc(CN2C(=O)NC(=O)/C(=C/c3cc(OC)c(OC)c(OC)c3)C2=O)cc1	96	3	-1	-1	0	2
CCC(=O)O[C@H]1CC[C@H]2[C@@H]3CCC4=CC(=O)CC[C@]4(C)[C@H]3CC[C@]12C	.	.	2	0	.	.
c1ccc(C2CC3CC4(CCCC4)N2O3)cc1 (stereo not drawn)	95	4	18*	-2	1	-1
CCOC(=O)C1SC2(C(F)(F)F)CC1(O)c1c(C)cc(C)nc1O2 (stereo not drawn)	90	44*	-3	0	0	0
C[C@]12CCC3C(CC[C@H]4C[C@H](O)CC[C@]34C)C1C[C@@H](CCCCl)[C@@H]2O (stereo partly drawn)	58*	6	.	0	1	-1	CR mimetic CP=69;DHE counter=98
C[C@]12CC[C@@H](O)CC1=CC(=O)C1C2CC[C@]2(C)C(=O)[C@H](O)CC12 (stereo partly drawn)	.	.	.	0	.	.
CN1/C(=C\C=C2C(=O)NC(=S)NC2=O)C(C)(C)c2ccccc21	.	.	-204	0	.	.
Fc1cccc(F)c1CN1CCN(c2ccc(Cl)cc2)CC1	38*	-1	5	-1	0	0	CR mimetic CP=99;DHE counter=91
O=[N+]([O-])c1ccc(N2CCCCCC2)c2nonc12	106	0	-68	1	0	-21
N=C(N)c1c(O)n(C2CCCCC2)c(=O)n(C2CCCCC2)c1=O	118	28*	-6	-1	0	-7
CCc1nc2ccccc2c(=O)n1-c1ccccc1OC	98	-4	1	-1	0	.
OCC[n+]1c2ccccc2nc2ccc(N3CCOCC3)cc21	43*	-8	.	-1	0	1	CR mimetic CP=66;DHE counter=91
O=c1c2ccccc2nc(/C=C/c2ccc(O)cc2)n1-c1ccccc1O	93	.	-32	0	0	34*
O=C1NC(=O)C(=C/C=C/c2coc3ccc(Br)cc3c2=O)C(=O)N1	94	-2	.	.	3.5*	10
C[n+]1c(-c2ccccc2)c2cc(N)ccc2c2ccc(N)cc21	102	15	8	-1	8.5*	4
Cc1cc(Cl)nc(N)n1	51*	1	3	0	1	-1	CR mimetic CP=99;DHE counter=88
C[C@]12CCC3C(CC[C@H]4C[C@@H](O)CC[C@]34C)C1C[C@H](Br)[C@@H]2O (stereo partly drawn)	73	2	.	0	0	7	CR mimetic CP=108;DHE counter=112
CCC1([N+](=O)[O-])COP(N)(=O)OC1 (stereo not drawn)	.	.	4	0	.	.
C=C1C(O)[C@@H]2O[C@]3(CC[C@H](/C=C/C(C)[C@@H]4CC(C)=CC5(O[C@H](C[C@@](C)(O)C(=O)O)CCC5O)O4)O3)CC[C@H]2O[C@@H]1C(O)CC(C)[C@H]1OC2(CCCCO2)CCC1C (stereo partly drawn)	47*	0	.	.	0	3	CR mimetic CP=48*;DHE counter=102
COCCNC(=O)N1[C@H]2CC[C@@H]1C(C(=O)OC)=C(c1ccc(OC(F)(F)F)cc1)C2	117	-1	0	0	1	6
C[C@]12CCC3C(CC[C@H]4C[C@H](O)CC[C@]34C)C1CCC2=O (stereo partly drawn)	57*	-9	1	0	0	5	CR mimetic CP=74;DHE counter=101
CC[C@@H]1C=CC=CC[C@H](C)[C@@H](O)[C@@H](C)C(=O)[C@H](C)[C@@H](O)[C@H](C)C(=O)[C@H](C)[C@@H](O)[C@H](C)C=CC(=O)O[C@H]2[C@@H](C)[C@@H](CC1)O[C@@]1(CC[C@@H](C)[C@@H](C[C@H](C)O)O1)[C@@H]2C	85	50*	.	.	1	-4
O=C(O)c1ccccc1NC(=O)N1C[C@H]2C[C@@H](C1)c1cccc(=O)n1C2	124	-40	-27	-1	0	15
CC(=O)O[C@H]1CCC2C3CC[C@H]4[C@@H](O)[C@H](O)CC[C@]4(C)C3CC[C@@]21C (stereo partly drawn)	.	.	-1	0	.	.	CR mimetic CP=104;DHE counter=92
COC(=O)C1=C(c2cccc(OC)c2OC)C[C@@H]2CC[C@H]1N2C(=O)N1CCCC1	96	-2	5	0	0	-5

Assay outcomes (PubChem BioAssay)
